# Measured values published in ChEMBL document CHEMBL4376885 (J Med Chem, 2020).
# Tests used:
# [1] = test system: Human immunodeficiency virus 1; assay: Antiviral activity against HIV1 3B infected in human MT4 cells assessed as protection against virus-induced cytopathic effect incubated for 5 days by MTT assay; assay type: functional, organism-based; settings: Human immunodeficiency virus 1, 3B, MT4, 120 h
# [2] = test system: Human immunodeficiency virus 1; assay: Antiviral activity against NNRTI-resistant HIV1 RES056 containing reverse transcriptase K103N+Y181C mutant infected in human MT4 cells assessed as protection against virus-induced cytopathic effect incubated for 5 days by MTT assay; assay type: functional, organism-based; settings: Human immunodeficiency virus 1, RES056, MT4, 120 h
# [3] = test system: Human immunodeficiency virus 1; assay: Antiviral activity against HIV1 containing reverse transcriptase L100I mutant infected in human MT4 cells assessed as protection against virus-induced cytopathic effect incubated for 5 days by MTT assay; assay type: functional, organism-based; settings: Human immunodeficiency virus 1, MT4, 120 h
# [4] = test system: Human immunodeficiency virus 1; assay: Antiviral activity against HIV1 containing reverse transcriptase K103N mutant infected in human MT4 cells assessed as protection against virus-induced cytopathic effect incubated for 5 days by MTT assay; assay type: functional, organism-based; settings: Human immunodeficiency virus 1, MT4, 120 h
# [5] = test system: Human immunodeficiency virus 1; assay: Antiviral activity against HIV1 containing reverse transcriptase Y181C mutant infected in human MT4 cells assessed as protection against virus-induced cytopathic effect incubated for 5 days by MTT assay; assay type: functional, organism-based; settings: Human immunodeficiency virus 1, MT4, 120 h
# [6] = test system: Human immunodeficiency virus 1; assay: Antiviral activity against HIV1 containing reverse transcriptase Y188L mutant infected in human MT4 cells assessed as protection against virus-induced cytopathic effect incubated for 5 days by MTT assay; assay type: functional, organism-based; settings: Human immunodeficiency virus 1, MT4, 120 h
# [7] = test system: Human immunodeficiency virus 1; assay: Antiviral activity against HIV1 containing reverse transcriptase E138K mutant infected in human MT4 cells assessed as protection against virus-induced cytopathic effect incubated for 5 days by MTT assay; assay type: functional, organism-based; settings: Human immunodeficiency virus 1, MT4, 120 h
# [8] = test system: Human immunodeficiency virus 1; assay: Antiviral activity against HIV1 containing reverse transcriptase F227L+V106A mutant infected in human MT4 cells assessed as protection against virus-induced cytopathic effect incubated for 5 days by MTT assay; assay type: functional, organism-based; settings: Human immunodeficiency virus 1, MT4, 120 h
# [9] = target: Cytochrome P450 2D6 (Homo sapiens, UniProt P10635); assay: Inhibition of CYP2D6 in human liver microsomes using dextromethorphan substrate in presence of NADPH incubated for 10 mins; assay type: ADME
# [10] = Toxicity in Kunming mouse assessed as induction of mortality at 2000 mg/kg, po administered as single dose measured during 7 days post dose; assay type: organism-based; settings: in vivo, 168 h
# Procedure, shortened: (§1)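 Kunming mice received a single oral 2000 mg/kg dose and were followed for 7 days alongside an untreated control group. Mortality, poisoning symptoms and behaviour were recorded, and relative body-weight change was tracked.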
# [11] = Toxicity in Kunming mouse assessed as induction of poisoning symptoms at 2000 mg/kg, po administered as single dose measured during 7 days post dose; assay type: organism-based; settings: in vivo, 168 h; procedure, shortened: as §1
# [12] = Toxicity in Kunming mouse assessed as induction of abnormal behaviors at 2000 mg/kg, po administered as single dose measured during 7 days post dose; assay type: organism-based; settings: in vivo, 168 h; procedure, shortened: as §1
# [13] = Toxicity in Kunming mouse assessed as induction of body weight changes at 2000 mg/kg, po administered as single dose measured during 7 days post dose; assay type: organism-based; settings: in vivo, 168 h; procedure, shortened: as §1
# [14] = Tmax in Wistar rat at 2 mg/kg, iv by LC-MS/MS analysis; assay type: ADME, organism-based; settings: in vivo
# Procedure, shortened: (§2)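 Single dose, intravenous at 2 mg/kg or oral at 10 mg/kg, in Wistar rats and Kunming mice.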
# [15] = Tmax in Wistar rat at 10 mg/kg, po by LC-MS/MS analysis; assay type: ADME, organism-based; settings: in vivo; procedure, shortened: as §2
# [16] = Tmax in Kunming mouse at 2 mg/kg, iv by LC-MS/MS analysis; assay type: ADME, organism-based; settings: in vivo; procedure, shortened: as §2
# [17] = Tmax in Kunming mouse at 10 mg/kg, po by LC-MS/MS analysis; assay type: ADME, organism-based; settings: in vivo; procedure, shortened: as §2
# Cytochrome P450 2D6, sequence (P10635 whole entry): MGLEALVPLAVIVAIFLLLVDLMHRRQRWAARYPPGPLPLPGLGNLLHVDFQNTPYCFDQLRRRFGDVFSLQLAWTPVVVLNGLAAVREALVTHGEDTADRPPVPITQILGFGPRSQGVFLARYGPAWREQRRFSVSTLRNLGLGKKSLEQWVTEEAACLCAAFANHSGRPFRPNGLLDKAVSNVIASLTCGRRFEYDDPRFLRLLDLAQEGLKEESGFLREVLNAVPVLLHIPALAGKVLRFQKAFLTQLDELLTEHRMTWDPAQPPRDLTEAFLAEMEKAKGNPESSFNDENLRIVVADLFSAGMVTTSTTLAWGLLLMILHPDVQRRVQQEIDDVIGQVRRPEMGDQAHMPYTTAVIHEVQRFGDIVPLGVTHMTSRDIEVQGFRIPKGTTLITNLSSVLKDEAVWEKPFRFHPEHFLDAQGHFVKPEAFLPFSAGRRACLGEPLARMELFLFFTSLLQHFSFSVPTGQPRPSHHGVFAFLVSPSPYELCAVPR
Compound,EC50 [1] [nM],EC50 [2] [nM],also measured
Cc1cc(C#N)cc(C)c1Oc1nc(Nc2ccc(C#N)cc2C(F)(F)F)nc2sccc12,1280,–,–
Cc1cc(C#N)cc(C)c1Oc1nc(Nc2ccc(C#N)c(F)c2)nc2sccc12,10.1,119,–
Cc1cc(/C=C/C#N)cc(C)c1Oc1nc(Nc2ccc(C#N)c(F)c2)nc2ccsc12,8.6,21.5,EC50 [3]: < 3.62 nM; EC50 [4]: < 3.62 nM; EC50 [5]: 8.49 nM; EC50 [6]: 8.15 nM; EC50 [7]: 9.4 nM; EC50 [8]: 9.28 nM; IC50 [9]: > 50000 nM; Activity [10]: Non-Toxic; Activity [11]: Non-Toxic; Activity [12]: Non-Toxic; Activity [13]: Non-Toxic; Tmax [14]: 1.98 min; Tmax [15]: 30 min; Tmax [16]: 1.98 min; Tmax [17]: 60 min
Cc1cc(C#N)cc(C)c1Oc1nc(Nc2ccc(C#N)c(F)c2)nc2c1COC2,2.99,274,–
Cc1cc(C#N)cc(C)c1Oc1nc(Nc2ccc(C#N)c(F)c2)nc2c1CSC2,20.7,611,–
Cc1cc(C#N)cc(C)c1Oc1ccnc(Nc2ccc(C#N)c(F)c2)n1,6.33,388,–
Cc1cc(C#N)cc(C)c1Oc1nc(Nc2ccc(C#N)c(F)c2)nc2ncsc12,3,131,–
Cc1cc(C#N)cc(C)c1Oc1nc(Nc2ccc(C#N)c(F)c2)nc2ccsc12,6.74,50.1,–
Cc1cc(/C=C/C#N)cc(C)c1Oc1nc(Nc2ccc(C#N)c(F)c2F)nc2ccsc12,8.92,1090,–
Cc1cc(C#N)cc(C)c1Oc1nc(Nc2ccc(C#N)c(F)c2)nc2c1CCC2,37.7,951,–
Cc1cc(C#N)cc(C)c1Oc1nc(Nc2ccc(C#N)cc2C(F)(F)F)nc2ccsc12,896,–,–
Cc1cc(/C=C/C#N)cc(C)c1Oc1nc(Nc2ccc(C#N)c(C(F)(F)F)c2)nc2sccc12,35.3,140,–
Cc1cc(C#N)cc(C)c1Oc1nc(Nc2ccc(C#N)c(F)c2)nc2c1SCC2,6.31,107,–
Cc1cc(C#N)cc(C)c1Oc1nc(Nc2ccc(C#N)c(F)c2)nc2c1CCCC2,11.3,180,–
Cc1cc(/C=C/C#N)cc(C)c1Oc1nc(Nc2ccc(C#N)cc2F)nc2sccc12,7.13,473,–
Cc1cc(/C=C/C#N)cc(C)c1Oc1nc(Nc2ccc(C#N)cc2C(F)(F)F)nc2sccc12,166,–,–
Cc1cc(/C=C/C#N)cc(C)c1Oc1nc(Nc2ccc(C#N)c(F)c2)nc2sccc12,7.64,33.4,EC50 [3]: 5.55 nM; EC50 [4]: 7.36 nM; EC50 [5]: 26.3 nM; EC50 [6]: 35.7 nM; EC50 [7]: 29.7 nM; EC50 [8]: 32.8 nM

Compound,EC50 [1] [nM],EC50 [2] [nM],also measured
Cc1cc(C#N)cc(C)c1Oc1nc(Nc2ccc(C#N)c(F)c2)nc2cccc(F)c12,12.3,182,–
Cc1cc(C#N)cc(C)c1Oc1nc(Nc2ccc(C#N)c(C(F)(F)F)c2)nc2ccsc12,29.2,–,–
Cc1cc(C#N)cc(C)c1Oc1nc(Nc2ccc(C#N)cc2F)nc2sccc12,24,–,–
Cc1cc(C#N)cc(C)c1Oc1nc(Nc2ccc(C#N)c(C(F)(F)F)c2)nc2sccc12,44.9,–,–
Cc1cc(C#N)cc(C)c1Oc1cc(Cl)nc(Nc2ccc(C#N)c(F)c2)n1,48.9,898,–
Cc1cc(C#N)cc(C)c1Oc1nc(Nc2ccc(C#N)c(F)c2)nc2scnc12,3.72,162,–
Cc1cc(C#N)cc(C)c1Oc1nc(Nc2ccc(C#N)cc2F)nc2ccsc12,30.4,–,–
Cc1cc(C#N)cc(C)c1Oc1nc(Nc2ccc(C#N)c(F)c2F)nc2ccsc12,226,–,–
Cc1cc(/C=C/C#N)cc(C)c1Oc1nc(Nc2ccc(C#N)cc2F)nc2ccsc12,6.34,561,–
Cc1cc(/C=C/C#N)cc(C)c1Oc1nc(Nc2ccc(C#N)cc2C(F)(F)F)nc2ccsc12,24.5,48.4,–
Cc1cc(/C=C/C#N)cc(C)c1Oc1nc(Nc2ccc(C#N)c(C(F)(F)F)c2)nc2ccsc12,146,–,–
Cc1cc(/C=C/C#N)cc(C)c1Oc1nc(Nc2ccc(C#N)c(F)c2F)nc2sccc12,18.6,2350,–
Cc1cc(C#N)cc(C)c1Oc1nc(Nc2ccc(C#N)c(F)c2)nc2cc[nH]c12,2.89,29.4,–
Cc1cc(C#N)cc(C)c1Oc1nc(Nc2ccc(C#N)c(F)c2)nc2ccccc12,8.07,148,–
Cc1cc(C#N)cc(C)c1Oc1nc(Nc2ccc(C#N)c(F)c2F)nc2sccc12,40.3,–,–
O=C1Nc2ccc(Cl)cc2[C@@](C#CC2CC2)(C(F)(F)F)O1 [EFAVIRENZ],2.31 to 2.49,186 to 260,–
Cc1cc(C#N)cc(C)c1Oc1nc(Nc2ccc(C#N)cc2)nc(N)c1Br [ETRAVIRINE],2.55 to 3.13,32.2 to 37.9,–
